Data from ChEMBL document CHEMBL1128682, “Design and synthesis of new naphthalenic derivatives as ligands for 2-[125I]iodomelatonin binding sites” (J Med Chem, 1995).

target: T1, Melatonin receptor (Gallus gallus, UniProt P49288+P51050+P49285); test: Effect of compound on Melatonin receptor in chicken brain in the presence of MnCl2

Ki [nM] | SMILES
0.297 | CCC(=O)NCCc1c(OC)ccc2ccccc12

target: T1, Melatonin receptor; test: Effect of compound on Melatonin receptor in chicken brain in the presence of GTP-gamma-S

Ki [nM] | SMILES
2.86 | CCC(=O)NCCc1c(OC)ccc2ccccc12

target: T1, Melatonin receptor; test: Competitive binding by the displacement of 2-[125I]- Iodomelatonin binding from melatonin receptors in chicken brain membranes; type: cell membranes, Membrane
How it was run: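 Whole chicken brain (Redbro, 4 months) homogenized in ice-cold 50 mM Tris-HCl pH 7.4, washed twice by centrifugation, and resuspended at 5 mg protein/mL. Filtration through PEI-soaked glass fiber filters, then gamma counting. Nonspecific binding defined with 10 μM 2-iodomelatonin. Triplicates. Ki from IC50 by Cheng-Prusoff; one or two determinations.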

SMILES | Ki [nM]
CCC(=O)NCCc1c(OC)ccc2ccc(OC)cc12 | 0.07
CC(=O)NCCc1cccc(Cl)c1 | > 1000
CCC(=O)NCCc1c(OC)ccc2ccccc12 | 0.68
CC(=O)NCCc1ccc(Cl)cc1 | > 1000
COc1ccc2ccc(OC)c(CCNC(=O)C3CC3)c2c1 | 0.05
COc1ccc(C)cc1CCNC(C)=O | 192
COc1ccc(OC)c(CCNC(=O)C2CC2)c1 | 386
CCC(=O)NCCc1cc(Br)ccc1OC | 8
COc1ccc2ccc(OC)c(CCNC(C)=O)c2c1 | 0.1
COc1ccc(CCNC(C)=O)cc1 | > 1000
COc1ccc2ccc(OC)c(CCNC(=O)C(F)(F)F)c2c1 | 0.4
CC(=O)NCCc1cccc2ccccc12 | 321
CCC(=O)NCCc1cc(OC)ccc1OC | 17.5
COc1ccc2ccccc2c1CCNC(=O)C(F)(F)F | 0.54
COc1ccc(OC)c(CCNC(C)=O)c1 | 69.9
CC(=O)NCCc1ccccc1Cl | > 1000
COc1ccc2ccccc2c1CCNC(C)=O | 2.68
COc1ccc2ccccc2c1CC(C)NC(=O)C(F)(F)F (stereo not given) | > 1000
COc1ccc2ccccc2c1CC(C)NC(C)=O (stereo not given) | 421
CC(=O)NCCc1cccc(F)c1 | > 1000

Second part, the molecule after the results:

Ki [nM] | SMILES
217 | CCc1ccc(OC)c(CCNC(C)=O)c1
237 | CCCCC(=O)NCCc1c(OC)ccc2ccccc12
213 | COc1ccccc1CCNC(C)=O
253 | COc1cccc(CCNC(C)=O)c1
19.4 | COc1ccc2ccccc2c1CCNC(=O)C1CC1
42 | COc1ccc(Br)cc1CCNC(C)=O
1.37 | CCCC(=O)NCCc1c(OC)ccc2ccccc12
> 1000 | CCCCC(=O)NCCc1cc(OC)ccc1OC
